Experimental data from article PMC8598261 (European Journal of Medicinal Chemistry, 2021).

Assays:
caspase-1 = target: T1, caspase-1 (Homo sapiens, UniProt P29466); experiment: Caspase-1 inhibition assay, cleavage of fluorogenic substrate YVAD-AFC; type: biochemical; details: for remaining activity at 100 µM: read-out: Enzyme activity (% at 100 μM)
T1 sequence (P29466 120-297 limits assumed): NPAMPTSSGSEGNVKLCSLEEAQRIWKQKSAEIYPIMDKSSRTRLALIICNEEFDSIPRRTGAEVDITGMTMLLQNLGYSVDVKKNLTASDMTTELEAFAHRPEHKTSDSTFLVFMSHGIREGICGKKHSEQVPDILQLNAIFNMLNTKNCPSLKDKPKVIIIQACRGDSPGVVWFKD
T1 sequence (P29466 317-404 limits assumed): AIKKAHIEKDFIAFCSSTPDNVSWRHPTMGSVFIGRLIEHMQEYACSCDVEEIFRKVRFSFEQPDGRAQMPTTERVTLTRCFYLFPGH
Summary of the method: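 Fluorogenic caspase-1 assay: cleavage of YVAD-AFC releases free AFC, followed as a time course of fluorescence increase (Ex/Em 400/505 nm) and compared with an untreated control. Test compounds were run as 10-dose, 3-fold serial dilutions starting at 100 μM or 10 μM to give IC50. Residual activity at 100 μM is reported as % enzyme activity.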

U937 cells = experiment: U937 cell growth inhibition / cell viability by MTT assay; type: cell-based, human; details: lowest concentrations (range 1 nM to 100 μM), 48 h
Summary of the method: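 Human U937 cells were grown in RPMI 1640 with 10% FBS, penicillin and streptomycin at 37 °C in 5% CO2. They were seeded at 10000 cells/well and exposed to test compound at 1 nM–100 μM for 48 h, with matched DMSO-only controls. MTT (0.1 mg/well) was added for 4 h at 37 °C, then cells were lysed and A595 read. Viability is % of control (100%), mean of three independent experiments.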

| remaining activity at 100 µM (caspase-1) [%] | IC50 (caspase-1) [µM] | SMILES | cytotoxic effect (U937 cells) |
| --- | --- | --- | --- |
| > 96.7 |  | CC(C)C(NCC(O)CC(=O)O)c1nnnn1CCCC(=O)NCc1ccccc1 (centres unmarked) [5bb, Sodium 4-((1-(1-(4-(benzylamino)-4-oxobutyl)-1H-tetrazol-5-yl)-2-methylpropyl)amino)-3-hydroxybutanoate] |  |
| 37.2 | 51.4 | O=C(O)C[C@H](O)CNC(c1cccs1)c1nnnn1CCCC(=O)N1CCc2ccccc2C1 (mixture of isomers) [(3S)5ah, Sodium (3S)-4-(((1-(4-(3,4-dihydroisoquinolin-2(1H)-yl)-4-oxobutyl)-1H-tetrazol-5-yl)(thiophen-2-yl)methyl)amino)-3-hydroxybutanoate] |  |
| > 96.7 |  | O=C(O)CC(O)CNC(c1cccs1)c1nnnn1CCCC(=O)NCc1ccccc1 (centres unmarked) [5bf, Sodium 4-(((1-(4-(benzylamino)-4-oxobutyl)-1H-tetrazol-5-yl)(thiophen-2-yl)methyl)amino)-3-hydroxybutanoate] |  |
| > 96.7 |  | O=C(O)CC(O)CNC(c1ccccc1)c1nnnn1CCCC(=O)NCc1ccccc1 (centres unmarked) [5be, Sodium 4-(((1-(4-(benzylamino)-4-oxobutyl)-1H-tetrazol-5-yl)(phenyl)methyl)amino)-3-hydroxybutanoate] |  |
|  |  | CC(C)CC(c1nnnn1CCCC(=O)N1CCc2ccccc2C1)N(Cc1ccccc1)CC(O)CC(=O)[O-].[Na+] (centres unmarked) [16aa, Sodium 4-(benzyl(1-(1-(4-(3,4-dihydroisoquinolin-2(1H)-yl)-4-oxobutyl)-1H-tetrazol-5-yl)-3-methylbutyl)amino)-3-hydroxybutanoate] | low or is not significant |
| 48.6 | 68 | O=C(O)C[C@H](O)CNC(c1ccccc1)c1nnnn1CCCC(=O)N1CCc2ccccc2C1 (mixture of isomers) [(3S)5 ag, Sodium (3S)-4-(((1-(4-(3,4-dihydroisoquinolin-2(1H)-yl)-4-oxobutyl)-1H-tetrazol-5-yl)(phenyl)methyl)amino)-3-hydroxybutanoate] |  |
| 9.71 | 12.2 | CC(C)(C)CC(NC[C@H](O)CC(=O)O)c1nnnn1CCCC(=O)N1CCc2ccccc2C1 (mixture of isomers) [(3R)5ae, Sodium (3R)-4-((1-(1-(4-(3,4-dihydroisoquinolin-2(1H)-yl)-4-oxobutyl)-1H-tetrazol-5-yl)-3,3-dimethylbutyl)amino)-3-hydroxybutanoate] |  |
| > 96.7 |  | COc1cc2c(cc1OC)CN(C(=O)CCCn1nnnc1C(NCC(O)CC(=O)O)C(C)C)CC2 (centres unmarked) [5ca, Sodium 4-((1-(1-(4-(6,7-dimethoxy-3,4-dihydroisoquinolin-2(1H)-yl)-4-oxobutyl)-1H-tetrazol-5-yl)-2-methylpropyl)amino)-3-hydroxybutanoate] |  |
|  |  | CC(C)(C)CC(NCC(O)CC(=O)[O-])c1nnnn1CCCC(=O)N1CCc2ccccc2C1.[Na+] (centres unmarked) [5ae, Sodium-4-((1-(1-(4-(3,4-dihydroisoquinolin-2(1H)-yl)-4-oxobutyl)-1H-tetrazol-5-yl)-3,3-dimethylbutyl)amino)-3-hydroxybutanoate] | low or is not significant |
| 4.45 | 15 | CC(C)(C)CC(c1nnnn1CCCC(=O)N1CCc2ccccc2C1)N(Cc1ccccc1)C[C@H](O)CC(=O)O (mixture of isomers) [(3R)16ac, Sodium (3R)-4-((1-(1-(4-(3,4-dihydroisoquinolin-2(1H)-yl)-4-oxobutyl)-1H-tetrazol-5-yl)-3,3-dimethylbutyl)(benzyl)amino)-3-hydroxybutanoate] |  |
| > 96.7 |  | COc1cc2c(cc1OC)CN(C(=O)CCCn1nnnc1C(NCC(O)CC(=O)O)c1cccs1)CC2 (centres unmarked) [5ce, Sodium 4-(((1-(4-(6,7-dimethoxy-3,4-dihydroisoquinolin-2(1H)-yl)-4-oxobutyl)-1H-tetrazol-5-yl)(thiophen-2-yl)methyl)amino)-3-hydroxybutanoate] |  |
| 29 | 32.6 | O=C(O)C[C@@H](O)CNC(c1cccs1)c1nnnn1CCCC(=O)N1CCc2ccccc2C1 (mixture of isomers) [(3R)5ah, Sodium (3R)-4-(((1-(4-(3,4-dihydroisoquinolin-2(1H)-yl)-4-oxobutyl)-1H-tetrazol-5-yl)(thiophen-2-yl)methyl)amino)-3-hydroxybutanoate] |  |
| > 96.7 |  | CC(NCC(O)CC(=O)O)c1nnnn1CCCC(=O)N1CCc2ccccc2C1 (centres unmarked) [5aa, Sodium 4-((1-(1-(4-(3,4-dihydroisoquinolin-2(1H)-yl)-4-oxobutyl)-1H-tetrazol-5-yl)ethyl)amino)-3-hydrxybutanoate] |  |
| 49.6 | 77.8 | O=C(O)C[C@@H](O)CNC(c1cccs1)c1nnnn1CCCC(=O)NCc1ccccc1 (mixture of isomers) [(3R)5bf, Sodium (3R)-4-(((1-(4-(benzylamino)-4-oxobutyl)-1H-tetrazol-5-yl)(thiophen-2-yl)methyl)amino)-3-hydroxybutanoate] |  |
| 40.5 | 53.5 | O=C(O)C[C@@H](O)CNC(c1ccccc1)c1nnnn1CCCC(=O)N1CCc2ccccc2C1 (mixture of isomers) [(3R)5 ag, Sodium (3R)-4-(((1-(4-(3,4-dihydroisoquinolin-2(1H)-yl)-4-oxobutyl)-1H-tetrazol-5-yl)(phenyl)methyl)amino)-3-hydroxybutanoate] |  |
| > 96.7 |  | CC(NCC(O)CC(=O)O)c1nnnn1CCCC(=O)NCc1ccccc1 (centres unmarked) [5ba, Sodium 4-((1-(1-(4-(benzylamino)-4-oxobutyl)-1H-tetrazol-5-yl)ethyl)amino)-3-hydroxybutanoate] |  |
